Marks after values point to notes of the source that are not given here.
Tests used:
[1] = tested on: panel of Gram-positive and Gram-negative bacteria; experiment: MIC, summary statements over the panel; assay type: cell-based; details: read-out: MICs for the tetracycline-susceptible strains
Method in brief: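 Broth microdilution MIC in liquid medium following CLSI methods. Medium was cation-adjusted Mueller Hinton broth, prepared fresh and held at 4 °C before testing, with defibrinated horse blood added as appropriate. Runs were accepted when comparator antibiotics fell within recommended quality-control ranges for the appropriate ATCC quality-control strains.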

[2] = tested on: E. coli S30 extract system (coupled transcription/translation); assay type: biochemical; details: relative to tetracycline
[3] = tested on: S. aureus clinical isolates (n = 31); experiment: MIC50/MIC90 analysis, clinical isolates; assay type: cell-based, Staphylococcus aureus; details: n = 31 clinical isolates
[4] = tested on: S. pneumoniae clinical isolates (n = 19); experiment: MIC50/MIC90 analysis, clinical isolates; assay type: cell-based, Streptococcus pneumoniae; details: n = 19 clinical isolates
[5] = tested on: H. influenzae clinical isolates (n = 11); experiment: MIC50/MIC90 analysis, clinical isolates; assay type: cell-based, Haemophilus influenzae; details: n = 11 clinical isolates
[6] = tested on: E. coli clinical isolates (n = 20); experiment: MIC50/MIC90 analysis, clinical isolates; assay type: cell-based, Escherichia coli; details: n = 20 clinical isolates
[7] = for Clobs / Vzobs: Sprague−Dawley rats, 1 mg/kg IV and 10 mg/kg PO, sterile water
[8] = cited from earlier work
[9] = tested on: S. aureus ATCC 13709 (Smith); experiment: Mouse septicemia model, IV efficacy; assay type: in vivo; details: IV 1 h postchallenge, survival after 48 h

Structure (SMILES)	MIC range S. aureus [3]	MIC range H. influenzae [5]	Clobs [7]	Vzobs [7]	also measured
CN(C)[C@@H]1C(O)=C(C(N)=O)C(=O)[C@@]2(O)C(O)=C3C(=O)c4c(O)cncc4C[C@H]3C[C@@H]12.Cl.Cl [20a, 6-Demethyl-6-deoxy-8-azatetracycline Dihydrochloride]					MIC [1]: 0.25 to 1 µg/mL
CN(C)[C@@H]1C(O)=C(C(N)=O)C(=O)[C@@]2(O)C(O)=C3C(=O)c4c(O)c(N)nc(F)c4C[C@H]3C[C@@H]12.Cl.Cl [20k, 9-Amino-6-demethyl-6-deoxy-7-fluoro-8-azatetracycline Dihydrochloride]					fold more potent than tetracycline in transcription/translation assay [2]: about 2 fold
CN(C)[C@@H]1C(O)=C(C(N)=O)C(=O)[C@@]2(O)C(O)=C3C(=O)c4c(O)cccc4[C@@](C)(O)[C@H]3C[C@@H]12 [tetracycline]					oral bioavailability in humans [8]: 50−70%
CN(C)[C@@H]1C(O)=C(C(N)=O)C(=O)[C@@]2(O)C(O)=C3C(=O)c4c(O)c(N)nc(Cl)c4C[C@H]3C[C@@H]12 [20j, 9-Amino-7-chloro-6-demethyl-6-deoxy-8-azatetracycline]					fold more potent than tetracycline in transcription/translation assay [2]: about 2 fold

Second part, led by results:

MIC range S. aureus [3]	MIC range H. influenzae [5]	Clobs [7]	Vzobs [7]	Structure (SMILES)	also measured
0.063−4 μg/mL	0.25−2 μg/mL	3.37 mL/min/kg	1.256 L/kg	CN(C)CC(C)(C)CNc1nc(Cl)c2c(c1O)C(=O)C1=C(O)[C@]3(O)C(=O)C(C(N)=O)=C(O)[C@@H](N(C)C)[C@@H]3C[C@@H]1C2.Cl [24l, 7-Chloro-6-demethyl-6-deoxy-9-[[3-(dimethylamino)-2,2-dimethylpropyl]amino]-8-azatetracycline Trihydrochloride]	MIC range S. pneumoniae [4]: ≤0.016−0.063 μg/mL; MIC range E. coli [6]: 0.5−8 μg/mL; fold lower clearance than the other three compounds ([7]; Sprague-Dawley, rat, in vivo): 5 fold
≤0.016−1 μg/mL	0.25−1 μg/mL	15.5 mL/min/kg	6.119 L/kg	CN(C)c1cc(NC(=O)CNC(C)(C)C)c(O)c2c1C[C@H]1C[C@H]3[C@H](N(C)C)C(O)=C(C(N)=O)C(=O)[C@@]3(O)C(O)=C1C2=O [tigecycline, reference compound]	MIC range E. coli [6]: 0.125−2 μg/mL
≤0.016−32 μg/mL	0.063−4 μg/mL	15.3 mL/min/kg	4.177 L/kg	CN(C)c1ncc(O)c2c1C[C@H]1C[C@H]3[C@H](N(C)C)C(O)=C(C(N)=O)C(=O)[C@@]3(O)C(O)=C1C2=O.Cl.Cl [20f, 6-Demethyl-6-deoxy-7-(dimethylamino)-8-azatetracycline Dihydrochloride]	MIC range S. pneumoniae [4]: ≤0.016−8 μg/mL; S. aureus PD50 [9]: <0.30 ^b mg/kg

Source: PMC3103189 (Journal of Medicinal Chemistry, 2011)
